Assay results of several laboratories.
Each line is one published result; the experiments were not run side by side.
Read-out: enzyme activity
Action: inhibitor
FLT3: Receptor-type tyrosine-protein kinase FLT3 (FLT3, Homo sapiens, UniProt P36888)
FLT3 D835Y: Receptor-type tyrosine-protein kinase FLT3 (FLT3, Homo sapiens, UniProt P36888, D835Y)

SMILES | target | assay | setting | inhibition
CN(C)C1CCN(CC#Cc2nn(C3CCCC3)c3nc(NCc4ccccc4)ncc23)C1 (centres unmarked) | FLT3 | FRET | 1 µM | 24%
C=CC(=O)Nc1cc(Nc2nccc(Nc3cc(Cl)c(F)cc3C(C)(C)O)n2)c(OC)cc1N1CC[C@@H](N(C)C)C1 | FLT3 |  | 1 µM | 16%
CCCS(=O)(=O)Nc1ccc(F)c(C(=O)c2c[nH]c3ncc(-c4ccc(Cl)cc4)cc23)c1F | FLT3 |  | 1 µM | < 20%
Cn1cncc1C1=CN(c2ncnc3[nH]cnc23)CCS1 | FLT3 | radiometric | 50 nM | 22.2%
COc1cc2ncnc(Nc3ccc(Oc4ccccc4)cc3C)c2cc1OC | FLT3 |  | 1 µM | 79%
CNc1cccc2cc(C(=O)Nc3ccc(C(=O)O)cc3)c(=O)[nH]c12 | FLT3 D835Y |  | 10 µM | 0.73%
Cn1cnc(Br)c1C1=CN(c2ncnc3[nH]cnc23)CCS1 | FLT3 | radiometric | 50 nM | 16.8%
CN1CC(Oc2cnc(C#N)cc2-c2ccn3nc(NC(=O)C4CC4)cc3c2)C1 | FLT3 |  | 1 µM | 0%
COc1cc2ncnc(Nc3ccc(Oc4ccccc4)c(C)c3C)c2cc1OC | FLT3 D835Y |  | 1 µM | 2%
COc1cc(-c2cc(-c3ccc(N4CCNCC4)cc3)cnc2N)cc(OC)c1OC | FLT3 D835Y |  | 1 µM | 2%
O=C(CSc1nc2nccnc2c(=O)n1CCc1ccccc1)Nc1nccs1 | FLT3 |  | 10 µM | 13%
